According to ChEMBL document CHEMBL1143012, “Synthesis and pharmacological in vitro and in vivo evaluations of novel triazole derivatives as ligands of the ghrelin receptor. 1” (J Med Chem, 2007):
pEC50, pIC50: −log10 of the molar value. Square brackets hold non-standard residues; d marks the D form. Peptide text beside a SMILES is read from it. dTrp(2-Me) = Cc1[nH]c2ccccc2c1C[C@@H](N)C(=O)O

Legend:
[1] = biological target: T1, Growth hormone secretagogue receptor type 1 (Homo sapiens, UniProt Q92847); experiment: Antagonist activity at human GHS1a receptor expressed in CHO cells assessed as inhibition of ghrelin-induced intracellular calcium mobilization; assay type: functional, cell-based
T1 sequence (Q92847 whole entry): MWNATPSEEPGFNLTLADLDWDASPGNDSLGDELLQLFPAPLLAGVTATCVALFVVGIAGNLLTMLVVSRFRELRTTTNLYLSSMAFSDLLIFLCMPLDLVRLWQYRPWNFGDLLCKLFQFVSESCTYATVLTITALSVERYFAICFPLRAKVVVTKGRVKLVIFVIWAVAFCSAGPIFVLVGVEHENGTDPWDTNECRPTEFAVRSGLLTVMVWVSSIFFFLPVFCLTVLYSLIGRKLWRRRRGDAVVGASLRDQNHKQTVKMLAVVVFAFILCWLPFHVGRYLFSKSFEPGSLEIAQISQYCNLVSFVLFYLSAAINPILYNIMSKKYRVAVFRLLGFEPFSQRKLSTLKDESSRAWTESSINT
Outline: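 Calcium flux (Fluo-4AM, ex 485/em 525 nm) in CHO cells transiently expressing hGHS-R1a. Antagonist inhibition curves against 0.1 µM ghrelin give IC50; Kb by Cheng-Prusoff, with Schild analysis of ghrelin EC50 shifts for pA2 and exact Kb. Signal as percentage of 10 µM ghrelin response; duplicates, at least three experiments.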

[2] = biological target: T1, Growth hormone secretagogue receptor type 1; experiment: Displacement of [125I-His9]ghrelin from human GHS1a receptor expressed in LLC PK1 cells; assay type: cell-based
Outline: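 Membranes from LLC PK-1 cells transiently electroporated with hGHS-R1a (harvested about 48 h), 10 µg protein, incubated 60 min at 25 °C with 60 pM 125I-His9-ghrelin in Tris pH 7.3/MgCl2/EDTA/bacitracin buffer. Filtered, washed, gamma counted; nonspecific binding with 10 µM ghrelin. Triplicates, at least three experiments.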

Rattus norvegicus [3] = experiment: Stimulation of cumulative food intake per 100 g body weight in Sprague-Dawley rat at 160 ug/kg, sc at 6 hrs; assay type: functional
Outline: (§1)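 Male Sprague-Dawley rats (125-150 g), singly housed and trained, given compound sc alone (cumulative food intake as g/100 g body weight, weighed hourly to 6 h); percentage variation calculated as (compound minus hexarelin 80 µg/kg intake)/hexarelin intake at 6 h. Mean ± SEM, ANOVA with Dunnett's test.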

Rattus norvegicus [4] = experiment: Stimulation of cumulative food intake in Sprague-Dawley rat at 160 ug/kg, sc at 6 hrs relative to 80 ug/kg hexarelin; assay type: functional; outline: as §1
[5] = biological target: T1, Growth hormone secretagogue receptor type 1; experiment: Activity at human GHS1a receptor expressed in CHO cells assessed as intracellular calcium mobilization relative to 0.1 uM ghrelin; assay type: functional, cell-based
Rattus norvegicus [6] = experiment: Effect on growth hormone secretion in Sprague-Dawley rat at 80 ug/kg, sc; assay type: functional
Outline: (§2)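 Male 10-day-old Sprague-Dawley pups (~25 g), groups of eight, separated from dams 1 h before. Compounds in DMSO diluted with saline, sc; hexarelin 80 µg/kg, test compound 160 µg/kg; with combined treatment compound given 10 min before hexarelin. Killed 15 min later; plasma GH by rat GH enzyme immunoassay, ng/mL.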

Rattus norvegicus [7] = experiment: Stimulation of cumulative food intake in Sprague-Dawley rat at 80 ug/kg, sc at 6 hrs; assay type: functional; outline: as §1
[8] = biological target: T1, Growth hormone secretagogue receptor type 1; experiment: Agonist activity at human GHS1a receptor expressed in CHO cells assessed as induction of intracellular calcium mobilization; assay type: functional, cell-based
Outline: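 CHO cells transiently expressing hGHS-R1a via electroporation, Fluo-4AM loaded (1 µM, 1 h, 37 °C), calcium fluorescence read 60 s at ex 485/em 525 nm. EC50 from agonist dose-response curves, response as percentage of maximal signal from 10 µM ghrelin; triplicates, means of at least three experiments.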

Rattus norvegicus [9] = experiment: Inhibition of hexarelin-stimulated cumulative food intake in Sprague-Dawley rat at 320 ug/kg, sc at 6 hrs; assay type: functional
Outline: (§3)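 Male Sprague-Dawley rats (125-150 g), singly housed, acclimated and trained. Compound given sc at 0, 20, 80, 160 or 320 µg/kg at -10 min, then hexarelin 80 µg/kg sc at time 0. Food weighed hourly for 6 h, normalized as g/100 g body weight; 7-8 determinations, one-way ANOVA with Dunnett's test.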

Rattus norvegicus [10] = experiment: Effect on growth hormone secretion in Sprague-Dawley rat at 160 ug/kg, sc; assay type: functional; outline: as §2
Rattus norvegicus [11] = experiment: Inhibition of hexarelin-stimulated cumulative food intake in Sprague-Dawley rat at 20 ug/kg, sc at 6 hrs; assay type: functional; outline: as §3
Rattus norvegicus [12] = experiment: Inhibition of hexarelin-stimulated cumulative food intake in Sprague-Dawley rat at 160 ug/kg, sc at 6 hrs; assay type: functional; outline: as §3
Rattus norvegicus [13] = experiment: Inhibition of hexarelin-stimulated cumulative food intake in Sprague-Dawley rat at 80 ug/kg, sc at 6 hrs; assay type: functional; outline: as §3

| Structure (SMILES) | Kb [1] | pIC50 [2] | Activity (Rattus norvegicus [3]) | Activity (Rattus norvegicus [4]) | Activity [5] | also measured |
| --- | --- | --- | --- | --- | --- | --- |
| COc1ccc(Cn2c(CCc3ccccc3)nnc2[C@@H](Cc2c[nH]c3ccccc23)NC(=O)C(C)(C)N)cc1 | 5 nM | 7.96 | 0.2 g | -10% | 0% | – |
| Cc1[nH]c2ccccc2c1C[C@@H](NC(=O)[C@@H](N)Cc1c[nH]cn1)C(=O)N[C@@H](C)C(=O)N[C@@H](Cc1c[nH]c2ccccc12)C(=O)N[C@H](Cc1ccccc1)C(=O)N[C@@H](CCCCN)C(N)=O [EXAMORELIN] (H-H[dTrp(2-Me)]AW[dF]K-NH2) | – | – | – | – | – | Activity (Rattus norvegicus [6]): 170 ng/mL; Activity (Rattus norvegicus [7]): 1.01 g |
| COc1ccc(Cn2c(CCc3c[nH]c4ccccc34)nnc2[C@@H](Cc2c[nH]c3ccccc23)NC(=O)C(C)(C)N)c(OC)c1 | 14 nM | 6.97 | 0.06 g | -63% | 0% | – |
| COc1ccc(Cn2c(Cc3c[nH]c4ccccc34)nnc2[C@@H](Cc2c[nH]c3ccccc23)NC(=O)C(C)(C)N)cc1 | – | 6.18 | – | – | 0% | Activity ([1]; filed as antagonist): Antagonist |
| COc1ccc(Cn2c(CCCc3c[nH]c4ccccc34)nnc2[C@@H](Cc2c[nH]c3ccccc23)NC(=O)C(C)(C)N)cc1 | 12 nM | 6.84 | – | – | 0% | – |
| CC(C)(N)C(=O)N[C@H](Cc1c[nH]c2ccccc12)c1nnc(CCCc2c[nH]c3ccccc23)n1Cc1ccccc1 | – | 7.48 | 0.01 g | -97% | 30% | pEC50 [8]: 7.31; Activity (Rattus norvegicus [9]): 0.08 g; Activity (Rattus norvegicus [10]): 13 ng/mL; Activity (Rattus norvegicus [11]): 0.46 g; Activity (Rattus norvegicus [12]): 0.25 g; Activity (Rattus norvegicus [13]): 0.25 g |
| COc1ccccc1Cn1c(Cc2ccccc2)nnc1[C@@H](Cc1c[nH]c2ccccc12)NC(=O)C(C)(C)N | – | 6.39 | – | – | 66% | Activity ([1]; filed as partial agonist): Partial agonist |
| COc1ccc(Cn2c(CCc3ccccc3)nnc2[C@@H](Cc2c[nH]c3ccccc23)NC(=O)C(C)(C)N)c(OC)c1 | 17 nM | 7.22 | – | – | 0% | – |
| COc1ccc(Cn2c(Cc3ccccc3)nnc2[C@@H](Cc2c[nH]c3ccccc23)NC(=O)C(C)(C)N)cc1 | – | 6.92 | 0.17 g | -31% | 0% | Activity ([1]; filed as antagonist): Antagonist |
